This passage reports IC50, Emax and EC50 results from ChEMBL document CHEMBL3861968, “Neuroactive and Anti-inflammatory Frankincense Cembranes: A Structure-Activity Study” (J Nat Prod, 2016).

Common to all, as to assay type: cell-based
The nature of experiment [1]: Inhibition of TNFalpha-induced NFkappaB activation in mouse NIH-3T3 cells expressing NFkappaB (unknown origin) preincubated for 15 mins followed by TNFalpha addition measured after 6 hrs by luciferase reporter gene assay. The conditions noted are these: NIH3T3.
Experiment [2] concerns the target T1, Heat sensitive channel TRPV3 (Rattus norvegicus) (UniProt Q4QYD9).
T1 sequence (whole entry): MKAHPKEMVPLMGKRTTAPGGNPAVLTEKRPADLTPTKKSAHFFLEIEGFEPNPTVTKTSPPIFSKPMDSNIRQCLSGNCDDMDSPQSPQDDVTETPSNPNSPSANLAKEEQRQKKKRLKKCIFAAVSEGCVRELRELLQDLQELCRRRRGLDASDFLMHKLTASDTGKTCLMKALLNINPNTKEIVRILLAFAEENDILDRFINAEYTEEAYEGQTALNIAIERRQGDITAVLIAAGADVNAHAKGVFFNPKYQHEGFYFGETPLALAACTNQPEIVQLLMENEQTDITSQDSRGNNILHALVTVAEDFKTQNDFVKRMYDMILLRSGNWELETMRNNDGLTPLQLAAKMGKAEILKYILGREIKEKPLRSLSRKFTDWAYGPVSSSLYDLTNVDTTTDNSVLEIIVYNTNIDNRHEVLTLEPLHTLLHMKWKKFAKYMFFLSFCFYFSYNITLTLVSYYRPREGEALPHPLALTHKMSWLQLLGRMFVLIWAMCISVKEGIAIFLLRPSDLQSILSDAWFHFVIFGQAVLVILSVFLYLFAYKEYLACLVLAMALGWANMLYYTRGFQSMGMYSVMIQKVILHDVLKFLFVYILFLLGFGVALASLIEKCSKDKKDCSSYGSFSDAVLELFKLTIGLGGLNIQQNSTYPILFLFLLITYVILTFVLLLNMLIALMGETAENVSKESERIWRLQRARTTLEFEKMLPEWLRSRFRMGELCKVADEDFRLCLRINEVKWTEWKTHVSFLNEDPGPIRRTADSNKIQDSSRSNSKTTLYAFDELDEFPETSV
The experiment in a line: Activation of rat TRPV3 overexpressed in HEK293 cells assessed as increase in 2-aminoethoxydiphenyl borate-induced intracellular calcium concentration by Fluo-4AM dye-based spectrofluorometry relative to ionomycin. The method in brief:
(§1)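 Stable rat TRPV3 HEK293 cells in MEM with 10% FBS, 37 °C, 5% CO2. Pre-sensitized with 2-APB (100 μM). Loaded 1 h at room temperature with Fluo-4 AM (4 μM), washed, held in Tyrode's buffer pH 7.4 in a stirred cuvette. Untransfected HEK293 baseline subtracted. EC50 taken from sigmoidal variable-slope fit. Efficacy expressed relative to 4 μM ionomycin. At least triplicate.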

Experiment [3] concerns the target T2, Heat sensitive channel TRPV3 (Rattus norvegicus, UniProt Q4QYD9).
T2 sequence (Q4QYD9 whole entry): T1 sequence (whole entry)
In words: Activation of rat TRPV3 overexpressed in HEK293 cells assessed as increase in 2-aminoethoxydiphenyl borate-induced intracellular calcium concentration by Fluo-4AM dye-based spectrofluorometry. The method in brief: as §1

The target in experiment [4] is T2, Heat sensitive channel TRPV3. The experiment in a line: Antagonist activity at rat TRPV3 overexpressed in HEK293 cells assessed as inhibition of thymol-induced increase in intracellular Ca2+ levels preincubated for 5 mins prior to thymol-stimulation by Fluo-4AM dye-based spectrofluorometry. The method in brief: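 Compounds added 5 min before thymol (100 μM). Thymol-alone response taken as 100%. IC50 of inhibition of the [Ca2+]i rise taken from sigmoidal variable-slope fit. At least triplicate. ANOVA with Bonferroni.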

In experiment [5] the target is T3, Transient receptor potential cation channel subfamily V member 3 (Mus musculus, UniProt Q8K424).
T3 sequence (Q8K424 whole entry): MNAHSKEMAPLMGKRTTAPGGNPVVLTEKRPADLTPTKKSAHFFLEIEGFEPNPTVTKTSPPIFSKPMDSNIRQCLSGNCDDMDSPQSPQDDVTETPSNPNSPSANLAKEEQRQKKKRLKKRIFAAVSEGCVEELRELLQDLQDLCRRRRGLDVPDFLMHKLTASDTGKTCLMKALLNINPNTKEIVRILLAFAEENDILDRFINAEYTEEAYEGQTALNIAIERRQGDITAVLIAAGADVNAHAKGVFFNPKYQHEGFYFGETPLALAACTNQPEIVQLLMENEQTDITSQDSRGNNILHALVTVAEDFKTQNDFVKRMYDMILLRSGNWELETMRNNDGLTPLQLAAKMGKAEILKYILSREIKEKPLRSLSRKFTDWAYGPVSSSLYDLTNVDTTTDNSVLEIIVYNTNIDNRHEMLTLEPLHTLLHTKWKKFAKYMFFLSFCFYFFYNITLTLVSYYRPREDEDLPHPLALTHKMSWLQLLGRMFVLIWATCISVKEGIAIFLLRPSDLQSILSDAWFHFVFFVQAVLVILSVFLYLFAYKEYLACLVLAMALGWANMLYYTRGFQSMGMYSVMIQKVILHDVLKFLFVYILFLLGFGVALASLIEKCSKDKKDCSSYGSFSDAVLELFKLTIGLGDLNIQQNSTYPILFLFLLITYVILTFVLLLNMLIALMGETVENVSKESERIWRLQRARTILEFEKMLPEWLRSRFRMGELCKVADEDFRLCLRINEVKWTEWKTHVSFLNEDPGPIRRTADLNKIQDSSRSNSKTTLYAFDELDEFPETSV
The experiment in a line: Agonist activity at mouse YFP-tagged TRPV3 expressed in HEK293 cells assessed as increase in calcium influx by Fluo-2-AM dye based microscopic analysis.

By IC50 is commonly meant the midpoint of a concentration-inhibition curve. Regarding `C/C1=C\C[C@]2(C(C)C)CC[C@@](C)(O2)[C@@H](OC(=O)/C=C/c2ccccc2)CC/C(C)=C/CC1`, the concentration for half-maximal inhibition (IC50) in experiment [1] is above 50 µM.

In experiment [1], `C/C1=C\C[C@]2(C(C)C)CC[C@@](C)(O2)C(=O)CC/C(C)=C/CC1` registered an IC50 above 50 µM.

What is called Emax is the maximal effect, on the per cent scale that the assay sets. What is called EC50 is the concentration giving half of the maximal effect. Turning to `CC1=C2CC/C(C)=C/CC[C@]3(C)O[C@@H]3CC/C(C)=C/[C@@H]2OC1=O`, the maximal response (Emax) in experiment [2] was 21.3%. Besides, the EC50 in experiment [3] amounted to 30.1 µM. Moreover, the IC50 is above 100 µM in experiment [4] and above 50 µM in experiment [1].

Turning to `C/C1=C\CC/C(C)=C/C[C@](O)(C(C)C)CC/C(C)=C/CC1`, the Emax in experiment [2] turned out to be 62.4%. Further, in experiment [3], the EC50 came to 0.17 µM. For the same compound, the half-maximal inhibitory concentration (IC50) in experiment [4] is 0.15 µM; in experiment [1], above 50 µM.

On to `CC(=O)O[C@H]1CC/C(C)=C/CC[C@]2(C)O[C@@H]2C[C@]2(C(C)C)CC[C@@]1(C)O2`, for which, in experiment [2], the Emax stood at 57.7%. Moreover, the 50% effective concentration (EC50) in experiment [3] was 8.8 µM. The concentration for half-maximal inhibition (IC50) is 13.2 µM in experiment [4] and above 50 µM in experiment [1].

Take `C/C1=C\C[C@]2(C(C)C)CC[C@@](C)(O2)[C@@H](OC(=O)c2ccccc2)CC/C(C)=C/CC1`: the half-maximal inhibitory concentration (IC50) in experiment [1] was above 50 µM.

For the compound `CCCCCCCCC(=O)O[C@H]1CC/C(C)=C/CC/C(C)=C/C[C@]2(C(C)C)CC[C@@]1(C)O2`, the concentration for half-maximal inhibition (IC50) in experiment [1] came out at 35.5 µM.

On to `CC(=O)O[C@H]1CC[C@@]2(C)O[C@H]2CC/C(C)=C/C[C@]2(C(C)C)CC[C@@]1(C)O2`, for which the maximal response (Emax) in experiment [2] came out at 31.6%. For the same compound, the concentration for a half-maximal effect (EC50) in experiment [3] was 8.6 µM. Besides, the results for the IC50 in experiment [4] and in experiment [1] were 21.1 µM and above 50 µM, respectively.

Turning to `C/C1=C\C[C@]2(C(C)C)CC[C@@](C)(O2)[C@@H](O)CC/C(C)=C/CC1` [INCENSOLE], the Emax in experiment [2] stood at 65.1%. Also, the half-maximal effective concentration (EC50) in experiment [3] amounted to 2.1 µM. In addition, the half-inhibitory concentration (IC50) in experiment [4] was 2.1 µM; in experiment [1], above 50 µM.

For the compound `CC(=O)O[C@H]1CC/C(C)=C/CC/C(C)=C/C[C@]2(C(C)C)CC[C@@]1(C)O2`, the Emax in experiment [2] was 43.4%. The EC50 in experiment [3] was found to be 1.4 µM; in experiment [5] it was 16 µM. The IC50 in experiment [4] was 2.2 µM; in experiment [1] it was above 50 µM.

Regarding `C/C1=C\C[C@]2(C(C)C)CC[C@@](C)(O2)[C@@H](OC(=O)Cc2ccccc2)CC/C(C)=C/CC1`, in experiment [2], the Emax was 25.6%. The EC50 in experiment [3] was 1.2 µM. The figures for the IC50 in experiment [4] and in experiment [1] were 21.7 µM and 22.4 µM, respectively.

Turning to `NC(=O)c1sc(-c2ccsc2)cc1N`, 7.9 µM corresponded to half-maximal inhibition in experiment [1] (IC50).

With `C/C1=C\CC[C@]2(C)O[C@@H]2C[C@]2(C(C)C)CC[C@@](C)(O2)[C@@H](O)CC1`, the Emax in experiment [2] stood at 27.2%. In experiment [3], the concentration for a half-maximal effect (EC50) turned out to be 25.4 µM. In addition, the results for the 50% inhibitory concentration (IC50) in experiment [4] and in experiment [1] were above 100 µM and above 50 µM, respectively.

Compound `CC1=C2CC/C(C)=C/CC[C@]3(C)O[C@@H]3CC/C(C)=C/[C@@H]2OC1` came in with an IC50 in experiment [1] above 50 µM.

`Cc1ccc(C(C)C)c(O)c1` [THYMOL]: the maximum response (Emax) in experiment [2] stood at 49.4%. In addition, the 50% effective concentration (EC50) in experiment [3] was 29 µM.

For the compound `C/C1=C\C[C@]2(C(C)C)CC[C@@](C)(O2)[C@H](O)CC/C(C)=C/CC1`, in experiment [2], the maximum response (Emax) was 38%. Also, the concentration for a half-maximal effect (EC50) in experiment [3] stood at 7.3 µM. In addition, the IC50 in experiment [4] is 12.3 µM; in experiment [1], above 50 µM.
